The values below come from ChEMBL document CHEMBL4138314, “Synthesis and Evaluation of N-Phenyl-3-sulfamoyl-benzamide Derivatives as Capsid Assembly Modulators Inhibiting Hepatitis B Virus (HBV)” (J Med Chem, 2018).

In general, AUC(0-t) refers to exposure summed from dosing to a finite time, without extrapolation to infinity. Lower therefore signals low exposure. As usually defined, the IC50 is the concentration at which inhibition is half-maximal. A lower IC50 goes with higher potency. By Cmax is commonly meant the highest concentration seen after dosing.

Each structure is given as a SMILES string.

Data set [1] can be described thus: Drug uptake in humanized mouse liver at 200 mg/kg, sc after 24 hrs by LC-MS/MS analysis. In kind it is ADME, organism-based. The following applies: read-out: Drug uptake. The method, boiled down: (§1)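 Uninfected humanized mice given 50 or 200 mg/kg subcutaneously once daily as a methocel suspension for 8 days; liver concentration measured 24 h after dosing.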
The nature of data set [2]: AUC (0 to last) in C57BL/6 mouse at 50 mg/kg, sc by LC-MS/MS analysis. Also on record: dose 50 mg/kg, time 0 - last, route subcutaneous. The data set is classed as ADME, organism-based. Particulars: in vivo.
For the next data set, the target named is Cytochrome P450 2D6 (Homo sapiens, UniProt P10635). Kind of data set: Inhibition of CYP2D6 (unknown origin). The data set is classed as ADME.
Cytochrome P450 2D6, sequence (P10635 whole entry): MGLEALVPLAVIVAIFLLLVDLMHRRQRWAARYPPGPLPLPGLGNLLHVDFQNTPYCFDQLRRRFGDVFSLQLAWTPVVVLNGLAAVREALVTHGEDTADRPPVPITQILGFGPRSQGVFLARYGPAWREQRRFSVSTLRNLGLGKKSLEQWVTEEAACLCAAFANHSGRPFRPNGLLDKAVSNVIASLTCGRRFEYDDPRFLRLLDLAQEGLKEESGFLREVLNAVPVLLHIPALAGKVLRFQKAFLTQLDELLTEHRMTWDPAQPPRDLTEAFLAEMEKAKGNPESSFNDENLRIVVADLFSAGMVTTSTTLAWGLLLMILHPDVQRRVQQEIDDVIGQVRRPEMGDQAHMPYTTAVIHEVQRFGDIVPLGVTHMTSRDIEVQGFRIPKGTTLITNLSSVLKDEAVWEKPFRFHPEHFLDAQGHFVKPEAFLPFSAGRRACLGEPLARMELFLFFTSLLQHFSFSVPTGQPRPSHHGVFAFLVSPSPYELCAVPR
Data set [3] in a line: Plasma concentration in humanized mouse at 50 mg/kg, sc after 24 hrs by LC-MS/MS analysis. The data set is classed as ADME, organism-based.
Data set [4] deals with 5-hydroxytryptamine receptor 2B (Homo sapiens, UniProt P41595). The data set can be described thus: Antagonist activity at 5-HT2B (unknown origin). The data set is classed as functional. In outline:
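Receptor/ion channel/transporter panel of 80 targets screened at 10 µM, giving percent effect at 5-HT2B; follow-up 5-HT2B functional testing in agonist and antagonist modes, with antagonist IC50 determined.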

A short description of data set [5]: AUC (0 to last) in C57BL/6 mouse at 50 mg/kg, po by LC-MS/MS analysis. Also noted: dose 50 mg/kg, route oral, time 0 - last. The following applies: in vivo. The data set is classed as ADME, organism-based. In outline:
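Single-dose PK in C57BL/6 mice after intravenous or oral dosing, with oral doses of 10 and 50 mg/kg; plasma clearance and volume of distribution taken from the i.v. arm.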

Data set [6] can be described thus: Drug uptake in humanized mouse liver at 50 mg/kg, sc after 24 hrs by LC-MS/MS analysis. The data set is classed as ADME, organism-based. Particulars: read-out: Drug uptake. The method, boiled down: as §1
In data set [7] the target is Voltage-gated inwardly rectifying potassium channel KCNH2 (Homo sapiens, UniProt Q12809). The data set can be described thus: Inhibition of human ERG.
Voltage-gated inwardly rectifying potassium channel KCNH2, sequence (Q12809 whole entry): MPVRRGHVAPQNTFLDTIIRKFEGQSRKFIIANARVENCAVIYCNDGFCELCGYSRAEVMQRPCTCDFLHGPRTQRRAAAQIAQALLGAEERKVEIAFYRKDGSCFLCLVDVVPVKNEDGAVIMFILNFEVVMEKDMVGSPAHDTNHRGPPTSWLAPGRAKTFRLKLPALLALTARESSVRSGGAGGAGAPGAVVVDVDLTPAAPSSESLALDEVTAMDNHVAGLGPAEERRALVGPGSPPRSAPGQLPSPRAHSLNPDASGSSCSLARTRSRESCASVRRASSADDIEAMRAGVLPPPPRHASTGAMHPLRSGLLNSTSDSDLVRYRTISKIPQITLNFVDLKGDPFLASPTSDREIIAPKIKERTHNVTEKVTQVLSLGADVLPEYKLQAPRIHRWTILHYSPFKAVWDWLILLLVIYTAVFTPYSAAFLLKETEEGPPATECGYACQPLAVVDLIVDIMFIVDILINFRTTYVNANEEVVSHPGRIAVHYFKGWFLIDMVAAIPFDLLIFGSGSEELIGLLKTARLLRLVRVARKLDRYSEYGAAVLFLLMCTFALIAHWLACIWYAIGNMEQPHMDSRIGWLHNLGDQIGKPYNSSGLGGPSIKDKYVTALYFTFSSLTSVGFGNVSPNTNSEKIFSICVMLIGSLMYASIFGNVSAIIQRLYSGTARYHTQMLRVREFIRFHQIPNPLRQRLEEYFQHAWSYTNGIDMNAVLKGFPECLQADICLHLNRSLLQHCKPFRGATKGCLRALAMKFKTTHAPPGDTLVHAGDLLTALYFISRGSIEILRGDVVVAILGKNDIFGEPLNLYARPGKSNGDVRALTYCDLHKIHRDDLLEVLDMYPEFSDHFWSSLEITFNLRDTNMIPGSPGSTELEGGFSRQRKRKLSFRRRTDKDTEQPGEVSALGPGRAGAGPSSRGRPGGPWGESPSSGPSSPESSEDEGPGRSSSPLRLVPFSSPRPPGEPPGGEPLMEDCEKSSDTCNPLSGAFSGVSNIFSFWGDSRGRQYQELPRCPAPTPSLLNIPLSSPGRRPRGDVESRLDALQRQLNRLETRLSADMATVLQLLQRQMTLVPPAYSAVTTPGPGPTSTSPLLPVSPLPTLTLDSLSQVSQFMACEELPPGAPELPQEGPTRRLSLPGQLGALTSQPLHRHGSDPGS
Another data set relates to HBV genotype D. Kind of data set: Antiviral activity against HBV genotype D infected in chimeric mouse with humanized liver assessed as log reduction in viral DNA level in serum at 200 mg/kg, sc qd for 28 days by RT-PCR method. In kind it is functional, hepatitis B virus genotype D. The method, boiled down:
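HBV genotype D-infected chimeric mice with humanized liver (human hepatocyte replacement index ≥70%, judged by serum human albumin). Dosing was once daily for 28 days: test article 200 mg/kg s.c., entecavir 0.03 mg/kg oral as positive control, and oral saline as negative control. The read-out was serum HBV DNA (copies/mL), given as mean log change from baseline at day 29.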

The nature of data set [8]: Cmax in C57BL/6 mouse at 50 mg/kg, sc by LC-MS/MS analysis. The data set is classed as ADME, organism-based. Also on record: dose 50 mg/kg, route subcutaneous. The following applies: in vivo.
The nature of data set [9]: Cmax in C57BL/6 mouse at 50 mg/kg, po by LC-MS/MS analysis. In kind it is ADME, organism-based. Also on record: dose 50 mg/kg, route oral. The following applies: in vivo.

5-hydroxytryptamine receptor 2B, sequence (P41595 whole entry): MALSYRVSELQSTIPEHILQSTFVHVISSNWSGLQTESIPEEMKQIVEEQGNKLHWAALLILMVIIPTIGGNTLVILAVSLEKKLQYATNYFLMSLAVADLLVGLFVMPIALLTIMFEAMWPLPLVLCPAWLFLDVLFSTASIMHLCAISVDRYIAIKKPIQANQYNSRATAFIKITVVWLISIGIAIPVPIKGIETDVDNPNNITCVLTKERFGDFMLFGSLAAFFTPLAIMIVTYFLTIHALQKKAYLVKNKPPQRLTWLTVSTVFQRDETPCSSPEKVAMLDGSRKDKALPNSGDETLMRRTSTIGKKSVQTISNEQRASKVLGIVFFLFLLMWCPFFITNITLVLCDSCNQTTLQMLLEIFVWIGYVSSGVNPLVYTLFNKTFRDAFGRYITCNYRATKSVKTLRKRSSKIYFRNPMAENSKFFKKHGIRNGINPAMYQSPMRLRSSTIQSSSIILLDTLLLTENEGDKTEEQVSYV

`Cc1cc(NC(=O)c2cccc(S(=O)(=O)N[C@H]3CCOC3)c2)ccc1F`: the concentration at 24 h in [1] came to 4880 ng/g; in [3] it was 167 ng/mL; in data set [6], 570 ng/g. Also, the AUC(0-t) in data set [2] came to 16900 ng·h/mL; in data set [5], 16400 ng·h/mL. For the same molecule, the values for the IC50 (against Cytochrome P450 2D6; in [4]; in data set [7]) were greater than 10 µM, 4 to 5.6 µM and greater than 10 µM, respectively. Moreover, in the data set on HBV genotype D, the “log(activity)” value worked out at 2.77. In addition, the values for the Cmax in data set [8] and in data set [9] were 3370 ng/mL and 9440 ng/mL, respectively.
